IC50 data for twelve compounds are collected here from ChEMBL document CHEMBL1177774, “2-Aryl-4,5,6,7-tetrahydro-1,3-benzothiazol-7-ols as a class of antitumor agents selectively active in securin(-/-) cells” (Bioorg Med Chem Lett, 2010).

Type in all cases: functional, cell-based
Assay [1] concerns HCT-116. As to the kind of experiment: Cytotoxicity against human HCT116 cells after 2 days by sulforhodamine B assay. The conditions noted are these: HCT-116, 48 h. In short, it runs like this: (§1)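 Cells kept in RPMI 1640 with 10% fetal bovine serum and 50 µg/ml gentamicin, 37 °C, humidified, 5% CO2. Plated in 96-well plates; compound dilutions added next day (final 2 nM to 200 µM), then 2 days culture before survival read-out. 10 concentrations, in triplicate (some in duplicate); repeat values agreed on average within 40%.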
(The SRB assay estimates cell density from bound dye.)

The test system of assay [2] is HCT-116. As to the kind of experiment: Cytotoxicity against human HCT116-D8 securin -/- cells after 2 days by sulforhodamine B assay. Particulars: HCT-116, 48 h. An outline of the steps:
as §1

Assay [3] in a line: Cytotoxicity against human HCT116-F3 securin -/- cells after 2 days by sulforhodamine B assay. Particulars: 48 h. An outline of the steps:
as §1

In the next assay the test system is MCF-10A. As to the kind of experiment: Cytotoxicity against human MCF10A cells after 2 days by sulforhodamine B assay. The conditions noted are these: 48 h. In short, it runs like this:
as §1

The next assay has as its system MCF7. As to the kind of experiment: Cytotoxicity against human MCF7 cells after 2 days by sulforhodamine B assay. The conditions noted are these: MCF7, 48 h. An outline of the steps: as §1
A further assay concerns MDA-MB-361. Kind of assay: Cytotoxicity against human MDA-MB-361 cells after 2 days by sulforhodamine B assay. Particulars: MDA-MB-361, 48 h. An outline of the steps:
as §1

For orientation: IC50 means the concentration needed to halve the response being measured. For the compound `OC1CNCc2nc(-c3ccc(N4CCCC4)cc3)sc21` (stereo unspecified), the IC50 in the assay with HCT-116 [1] came to 25000 nM; with HCT-116 [2] it was 730 nM; in assay [3], 1070 nM; with MCF-10A, 27800 nM; in the assay with MCF7 it was 1530 nM; in the assay on MDA-MB-361 it was 140 nM.

With `CN(C)c1ccc(-c2nc3c(s2)C(O)CNC3)c(CO)c1` (stereo unspecified), the half-maximal inhibitory concentration (IC50) was above 100000 nM in the assay on HCT-116 [1]; 100 nM in the assay with HCT-116 [2]; 100 nM in assay [3]; 70000 nM in the assay on MCF-10A; 31 nM in the assay with MCF7; 22 nM in the assay with MDA-MB-361.

As for `CN(C)c1ccc(-c2nc3c(s2)C(O)CCC3)cc1` (stereo unspecified), the IC50 in the assay with HCT-116 [1] is above 150000 nM; with HCT-116 [2], 1500 nM; in assay [3], 3000 nM; in the assay with MCF-10A, above 150000 nM; with MCF7, 1170 nM; in the assay with MDA-MB-361 it was 830 nM.

For `CN(C)c1ccc(-c2nc3c(s2)[C@H](O)CCC3)cc1`, the IC50 in the assay with HCT-116 [1] was 114000 nM; with HCT-116 [2], 850 nM; in assay [3] it was 1430 nM; in the assay with MCF-10A, above 100000 nM; in the assay with MCF7 it was 1450 nM; in the assay with MDA-MB-361 it was 200 nM.

Regarding `CN(C)c1ccc(-c2nc3c(s2)[C@@H](O)CCC3)cc1`, the IC50 in the assay on HCT-116 [1] is above 100000 nM; with HCT-116 [2], 20000 nM; in assay [3] it was 46000 nM; in the assay with MCF-10A it was above 100000 nM; with MCF7, 3300 nM.

For `Cc1cc(N(C)C)ccc1-c1nc2c(s1)[C@H](O)CCC2`, the IC50 is above 100000 nM in the assay with HCT-116 [1]; 270 nM in the assay on HCT-116 [2]; 230 nM in assay [3]; above 100000 nM in the assay with MCF-10A; 730 nM in the assay on MCF7; 83 nM with MDA-MB-361.

For `OCc1cc(N2CCCC2)ccc1-c1nc2c(s1)C(O)CNC2` (stereo unspecified), the IC50 with HCT-116 [1] is above 100000 nM; in the assay with HCT-116 [2] it was 70 nM; in assay [3], 60 nM; in the assay with MCF-10A, above 100000 nM; in the assay with MCF7 it was 13 nM; in the assay on MDA-MB-361, 20 nM.

`OC1CCCc2nc(-c3ccc(N4CCCC4)cc3)sc21` (stereo unspecified): the IC50 is above 100000 nM in the assay with HCT-116 [1]; 1530 nM with HCT-116 [2]; 2800 nM in assay [3]; above 100000 nM in the assay on MCF-10A; 8700 nM in the assay with MCF7; 200 nM with MDA-MB-361.

As for `CN(C)c1ccc(-c2nc3c(s2)C(O)CCC3)c(CO)c1` (stereo unspecified), the IC50 was 78000 nM with HCT-116 [1]; 60 nM in the assay on HCT-116 [2]; 60 nM in assay [3]; above 100000 nM in the assay with MCF-10A; 360 nM in the assay on MCF7; 420 nM in the assay with MDA-MB-361.

With `OCc1cc(N2CCCC2)ccc1-c1nc2c(s1)C(O)CCC2` (stereo unspecified), the IC50 is 21000 nM in the assay on HCT-116 [1]; 42 nM with HCT-116 [2]; 44 nM in assay [3]; 17000 nM in the assay with MCF-10A; 56 nM in the assay with MCF7; 32 nM with MDA-MB-361.

Take `CN(C)c1ccc(-c2nc3c(s2)C(O)CNC3)cc1` (stereo unspecified): the IC50 in the assay on HCT-116 [1] is 121000 nM; in the assay on HCT-116 [2] it was 1330 nM; in assay [3] it was 1630 nM; in the assay on MCF-10A, 70200 nM; with MCF7, 1600 nM; with MDA-MB-361 it was 170 nM.

Consider `Cc1cc(N(C)C)ccc1-c1nc2c(s1)[C@@H](O)CCC2`, for which the IC50 with HCT-116 [1] was 127000 nM; in the assay with HCT-116 [2], 560 nM; in assay [3], 1160 nM; in the assay with MCF-10A it was above 100000 nM; in the assay on MCF7, 2150 nM; in the assay with MDA-MB-361, 160 nM.
